Values after ≈ are worked out from the molar mass of the structure shown. Active and inactive are the calls of the source. The calls are words filed in the database; no cut-off is given here.
Legend:
Meloidogyne incognita [1] = test: Nematicidal activity against second juvenile stage (J2) of Meloidogyne incognita (root-knot nematode) assessed as mortality incubated in the dark at 28 degC after 3 days by light microscopy (benficial crop Tomato); type: functional; conditions: 72 h
Procedure, shortened: (§1)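 M. incognita eggs taken from infected tomato roots with hypochlorite and J2s hatched in Baermann funnels at 28 °C. J2s from the first 3 days kept in 0.01% Tween 20 water and used within 24 h. About 100 J2s per well; stock added 1:100 in DMSO or MeOH (≤1%). Plates kept shaking in the dark at 28 °C, scored by microscope at 1, 2 and 3 days. Mortality Abbott-corrected. Two runs, three replicates each.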

Meloidogyne incognita [2] = test: Nematicidal activity against second juvenile stage (J2) of Meloidogyne incognita (root-knot nematode) assessed as mortality incubated in the dark at 28 degC after 2 days by light microscopy (benficial crop Tomato); type: functional; conditions: 48 h; procedure, shortened: as §1
Caenorhabditis elegans = test: Nematicidal activity against Caenorhabditis elegans assessed as mortality; type: functional
[3] = test system: Bursaphelenchus xylophilus; test: Nematicidal activity against second juvenile stage (J2) of Bursaphelenchus xylophilus assessed as mortality at >0.33 ug/ml after 2 days by microtiter plate assay method (Beneficial crop Pine); type: functional
Procedure, shortened: (§2)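 Pine wood nematodes reared on B. cinerea mycelia on PDA for 7 days at 28 °C. J2s collected in 0.01% Triton X-100 water and tested in microtiter plates. Compounds in DMSO or MeOH, solvent ≤1%; solvent-only controls. Concentrations 0.004–1 μg/mL. Mortality Abbott-corrected; LC50 by probit. Two runs, three replicates each.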

[4] = test system: Bursaphelenchus xylophilus; test: Nematicidal activity against second juvenile stage (J2) of Bursaphelenchus xylophilus assessed as mortality after 2 days by microtiter plate assay method (Beneficial crop Pine); type: functional; conditions: 48 h; procedure, shortened: as §2
Meloidogyne incognita [5] = test: Nematicidal activity against second juvenile stage (J2) of Meloidogyne incognita (root-knot nematode) assessed as mortality incubated in the dark at 28 degC after 1 day by light microscopy (benficial crop Tomato); type: functional; conditions: 24 h; procedure, shortened: as §1
Rhizoctonia solani [6] = test: In vivo antifungal activity against Rhizoctonia solani infected rice seedlings assessed as control of rice sheath blight disease development at 125 ug/ml treated 1 day before spore inoculation measured 3-7 days after inoculation; type: functional
Procedure, shortened: (§3)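 Potted seedlings sprayed to runoff with material dissolved in MeOH and diluted in 0.025% Tween 20 (5% MeOH); controls got the Tween/MeOH solution alone. Inoculated with spores or mycelial suspension 1 day later. Infected leaf or sheath area rated 3–7 days after inoculation; % control = 100(A−B)/A. Randomized complete block design, three replicates, run in duplicate; Tukey HSD.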

Botrytis cinerea [7] = test: In vivo antifungal activity against Botryotinia fuckeliana infected in tomato seedlings assessed as control of tomato gray mold disease development at 250 ug/ml treated 1 day before spore inoculation measured 3-7 days after inoculation; type: functional; procedure, shortened: as §3
Botrytis cinerea [8] = test: In vivo antifungal activity against Botryotinia fuckeliana infected in tomato seedlings assessed as control of tomato gray mold disease development at 500 ug/ml treated 1 day before spore inoculation measured 3-7 days after inoculation; type: functional; procedure, shortened: as §3
Rhizoctonia solani [9] = test: In vivo antifungal activity against Rhizoctonia solani infected rice seedlings assessed as control of rice sheath blight disease development at 250 ug/ml treated 1 day before spore inoculation measured 3-7 days after inoculation; type: functional; procedure, shortened: as §3
Rhizoctonia solani [10] = test: In vivo antifungal activity against Rhizoctonia solani infected rice seedlings assessed as control of rice sheath blight disease development at 500 ug/ml treated 1 day before spore inoculation measured 3-7 days after inoculation; type: functional; procedure, shortened: as §3
Pyricularia oryzae [11] = test: In vivo antifungal activity against Magnaporthe oryzae infected rice seedlings assessed as control of rice blast disease development at 125 ug/ml treated 1 day before spore inoculation measured 3-7 days after inoculation; type: functional; procedure, shortened: as §3
Pyricularia oryzae [12] = test: In vivo antifungal activity against Magnaporthe oryzae infected rice seedlings assessed as control of rice blast disease development at 250 ug/ml treated 1 day before spore inoculation measured 3-7 days after inoculation; type: functional; procedure, shortened: as §3
Pyricularia oryzae [13] = test: In vivo antifungal activity against Magnaporthe oryzae infected rice seedlings assessed as control of rice blast disease development at 500 ug/ml treated 1 day before spore inoculation measured 3-7 days after inoculation; type: functional; procedure, shortened: as §3
Puccinia recondita [14] = test: In vivo antifungal activity against Puccinia recondita infected wheat seedlings assessed as reduction in wheat leaf rust disease symptoms development at 125 ug/ml treated 1 day before spore inoculation measured 7 days after inoculation; type: functional; design: scale not given: the % may be the effect or the level left; procedure, shortened: as §3
Puccinia recondita [15] = test: In vivo antifungal activity against Puccinia recondita infected wheat seedlings assessed as reduction in wheat leaf rust disease symptoms development at 250 ug/ml treated 1 day before spore inoculation measured 7 days after inoculation; type: functional; design: scale not given: the % may be the effect or the level left; procedure, shortened: as §3
Puccinia recondita [16] = test: In vivo antifungal activity against Puccinia recondita infected wheat seedlings assessed as reduction in wheat leaf rust disease symptoms development at 500 ug/ml treated 1 day before spore inoculation measured 7 days after inoculation; type: functional; design: scale not given: the % may be the effect or the level left; procedure, shortened: as §3
Phytophthora infestans [17] = test: In vivo antifungal activity against Phytophthora infestans zoospores infected tomato seedlings assessed as control of tomato late blight disease development treated 1 day before spore inoculation measured 3 days after inoculation; type: functional, organism-based; procedure, shortened: as §3
Phytophthora infestans [18] = test: Antifungal activity against Phytophthora infestans assessed as inhibition of radial mycelial growth at 11.11 to 900 ug/ml incubated at 20 degC for 5 to 7 days by poison plate assay; type: functional
Procedure, shortened: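 Poison-plate assay: material in MeOH added 1:100 to V8-agar at 50 °C, 2 mL per well of six-well plates, centre-inoculated with a 5 mm plug from the colony margin. Incubated at 20 °C until control growth reached the edge. Controls were 1% MeOH. Read as % inhibition of radial growth. Two runs, four replicates each. IC50 by probit.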

Phytophthora infestans [19] = test: Antifungal activity against Phytophthora infestans assessed as inhibition of zoospore germination incubated in the dark at 20 degC for 24 hr by light microscopy; type: functional, organism-based
Procedure, shortened: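 Zoospores released by chilling sporangia 1 h at 4 °C, then filtered to remove sporangia. Test solution in MeOH mixed 1:100 with the suspension (1% MeOH control), loaded onto hole-slide glasses and kept humid at 20 °C for 24 h in the dark. Germinated cells counted per hole by light microscope. Experiment repeated, mean ± SD.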

Phytophthora infestans [20] = test: Antifungal activity against Phytophthora infestans assessed as inhibition of sporangium germination incubated at 20 degC for 24 hr by light microscopy; type: functional, organism-based
Procedure, shortened: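 Sporangium germination: compounds serially diluted in MeOH (12500 to 391 μg/mL as stock series), sporangia incubated 24 h at 20 °C. About 100 sporangia per replicate scored for germination by light microscope. Experiment repeated, mean ± SD. IC50 by probit.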

Meloidogyne incognita [21] = test: Nematicidal activity against second juvenile stage (J2) of Meloidogyne incognita (root-knot nematode) assessed as mortality at 11 ug/ml incubated in the dark at 28 degC within 2 hr by light microscopy (benficial crop Tomato); type: functional
Colletotrichum coccodes [22] = test: In vivo antifungal activity against Colletotrichum coccodes infected red pepper seedlings assessed as control of red pepper anthracnose development at 250 ug/ml treated 1 day before spore inoculation measured 3-7 days after inoculation; type: functional; procedure, shortened: as §3
Colletotrichum coccodes [23] = test: In vivo antifungal activity against Colletotrichum coccodes infected red pepper seedlings assessed as control of red pepper anthracnose development at 500 ug/ml treated 1 day before spore inoculation measured 3-7 days after inoculation; type: functional; procedure, shortened: as §3
Blumeria hordei [24] = test: In vivo antifungal activity against Blumeria graminis f. sp. hordei infected barley seedlings assessed as control of barley powdery mildew disease development at 125 ug/ml treated 1 day before spore inoculation measured 3-7 days after inoculation; type: functional; procedure, shortened: as §3
Blumeria hordei [25] = test: In vivo antifungal activity against Blumeria graminis f. sp. hordei infected barley seedlings assessed as control of barley powdery mildew disease development at 250 ug/ml treated 1 day before spore inoculation measured 3-7 days after inoculation; type: functional; procedure, shortened: as §3
Blumeria hordei [26] = test: In vivo antifungal activity against Blumeria graminis f. sp. hordei infected barley seedlings assessed as control of barley powdery mildew disease development at 500 ug/ml treated 1 day before spore inoculation measured 3-7 days after inoculation; type: functional; procedure, shortened: as §3
Botrytis cinerea [27] = test: In vivo antifungal activity against Botryotinia fuckeliana infected in tomato seedlings assessed as control of tomato gray mold disease development at 125 ug/ml treated 1 day before spore inoculation measured 3-7 days after inoculation; type: functional; procedure, shortened: as §3
Puccinia recondita [28] = test: In vivo antifungal activity against Puccinia recondita infected wheat seedlings assessed as reduction in wheat leaf rust disease symptoms development at 50 to 300 ug/ml treated 1 day before spore inoculation measured 7 days after inoculation; type: functional, organism-based; procedure, shortened: as §3
Phytophthora infestans [29] = test: In vivo antifungal activity against Phytophthora infestans zoospores infected tomato seedlings assessed as control of tomato late blight disease development at 3.9 ug/ml treated 1 day before spore inoculation measured 3 days after inoculation; type: functional; procedure, shortened: as §3
Colletotrichum coccodes [30] = test: In vivo antifungal activity against Colletotrichum coccodes infected red pepper seedlings assessed as control of red pepper anthracnose development at 125 ug/ml treated 1 day before spore inoculation measured 3-7 days after inoculation; type: functional; procedure, shortened: as §3

## CCCCCCCCCC[C@@H](O)[C@H]1CC[C@H]([C@H]2CC[C@H]([C@H](O)CCCCCCCCCC[C@@H](O)CC3=C[C@H](C)OC3=O)O2)O1 [REL-SQUAMOCIN-H]
Meloidogyne incognita [1]
  LC50: 24.3 µg/mL (≈ 39 µM)
Meloidogyne incognita [2]
  LC50: 71.2 µg/mL (≈ 114 µM)
Caenorhabditis elegans
  LD100: 0.1 ppm
[3]
  mortality: 100%
[4]
  LC50: 0.012 µg/mL
Meloidogyne incognita [5]
  LC50: > 100 µg/mL

## CCCCCCCCCC[C@H](O)[C@H]1CC[C@H]([C@H]2CC[C@H]([C@H](O)CCCCCCCCCC[C@@H](O)CC3=C[C@H](C)OC3=O)O2)O1 (relative stereo) [REL-SQUAMOCIN-G]
Meloidogyne incognita [1]
  LC50: 0.287 µg/mL (≈ 0.461 µM)
Meloidogyne incognita [2]
  LC50: 0.339 µg/mL (≈ 0.544 µM)
Rhizoctonia solani [6]
  Activity: 11.8%
Botrytis cinerea [7]
  Activity: 20%
Botrytis cinerea [8]
  Activity: 0%
Rhizoctonia solani [9]
  Activity: 0%
Rhizoctonia solani [10]
  Activity: 0%
Pyricularia oryzae [11]
  Activity: 12.5%
Pyricularia oryzae [12]
  Activity: 18.8%
Pyricularia oryzae [13]
  Activity: 18.8%
Puccinia recondita [14]
  Activity: 0%
Puccinia recondita [15]
  Activity: 0%
Puccinia recondita [16]
  Activity: 0%
Phytophthora infestans [17]
  Activity: Dose-dependent effect
Phytophthora infestans [18]
  growth inhibition (GI): 31%
Phytophthora infestans [19]
  IC50: 1.92 µg/mL (≈ 3.08 µM)
  inhibition: Dose-dependent effect
Phytophthora infestans [20]
  IC50: 1.43 µg/mL (≈ 2.3 µM)
  inhibition: Dose-dependent effect
[3]
  mortality: 100%
[4]
  LC50: 0.008 µg/mL
Meloidogyne incognita [21]
  mortality at 11 µg/mL: 100%
Meloidogyne incognita [5]
  LC50: 0.864 µg/mL (≈ 1.39 µM)
Colletotrichum coccodes [22]
  Activity: 0%
Colletotrichum coccodes [23]
  Activity: 0%
Blumeria hordei [24]
  Activity: 0%
Blumeria hordei [25]
  Activity: 25%
Blumeria hordei [26]
  Activity: 0%
Botrytis cinerea [27]
  Activity: 20%

## CCCCCC[C@H](O)CCC[C@H](O)[C@H]1CC[C@H]([C@H](O)CC[C@H](O)[C@@H]2CC[C@@H](CCCCCCCCCC3=C[C@H](C)OC3=O)O2)O1 (relative stereo) [SQUAMOSTATIN A]
Rhizoctonia solani [6]
  Activity: 0%
Botrytis cinerea [7]
  Activity: 10%
Botrytis cinerea [8]
  Activity: 10%
Rhizoctonia solani [9]
  Activity: 11.8%
Rhizoctonia solani [10]
  Activity: 11.8%
Pyricularia oryzae [11]
  Activity: 50%
Pyricularia oryzae [12]
  Activity: 31.3%
Pyricularia oryzae [13]
  Activity: 37.5%
Puccinia recondita [28]
  Activity: Active
Phytophthora infestans [29]
  Activity: >70%
Phytophthora infestans [17]
  Activity: Dose-dependent effect
Phytophthora infestans [18]
  growth inhibition (GI): 31%
Phytophthora infestans [19]
  IC50: 1.89 µg/mL (≈ 2.96 µM)
  inhibition: Dose-dependent effect
Phytophthora infestans [20]
  IC50: 2.09 µg/mL (≈ 3.27 µM)
  inhibition: Dose-dependent effect
[3]
  mortality: 100%
[4]
  LC50: 0.048 µg/mL
Colletotrichum coccodes [30]
  Activity: 20%
Colletotrichum coccodes [22]
  Activity: 40%
Colletotrichum coccodes [23]
  Activity: 0%
Blumeria hordei [24]
  Activity: 0%
Blumeria hordei [25]
  Activity: 0%
Blumeria hordei [26]
  Activity: 0%
Botrytis cinerea [27]
  Activity: 10%

Source: ChEMBL document CHEMBL3044956, “Nematicidal and antifungal activities of annonaceous acetogenins from Annona squamosa against various plant pathogens” (J Agric Food Chem, 2011)
